Source: ChEMBL document CHEMBL1158344, “Synthesis and antinociceptive activities of some pyrazoline derivatives” (Eur J Med Chem, 2009)

What was measured:
[1] = system: Mus musculus; test: Analgesic activity in 5 mg/kg naloxone pretreated Swiss albino mouse assessed as analgesia at 100 mg/kg by hot plate method; type: functional
Procedure, shortened: (§1)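 Mice, n = 7 per group, were placed one at a time on a hot plate held at 55 ± 1.0 °C. Latency to forepaw licking or to jumping out of the glass beaker was recorded, with a cut-off of 30 s. Latency was read 30 min after compound at 100 mg/kg or sunflower oil vehicle. In naloxone groups, naloxone 5 mg/kg ip was given 15 min before compound. Results are reported as % analgesia, mean ± SEM.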

[2] = system: Mus musculus; test: Antinociceptive activity in 5 mg/kg naloxone pretreated Swiss albino mouse assessed as protection against acetic acid-induced writhing at 100 mg/kg, ip administered 30 mins before acetic acid challenge; type: functional
Procedure, shortened: (§2)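 Mice, n = 7 per group, received sunflower oil vehicle or compound at 100 mg/kg ip. 30 min later they were given 0.6% acetic acid ip at 10 mL/kg. Abdominal contractions and stretches were counted over 10 min, starting 5 min after the acetic acid. In naloxone groups, naloxone was given 15 min before compound. % protection = [(control mean − treated mean)/control mean] × 100.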

[3] = species: Mus musculus; test: Neurological deficit effect in Swiss albino mouse assessed as effect on motor coordination by measuring fall latency by Rota rod test; conditions: in vivo
Procedure, shortened: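 Mice were trained for three consecutive days on a Rota-Rod at 16 rev/min, and only those staying on longer than 180 s were used. Each mouse was tested on the rod 5 min after the hot plate test, and the latency to fall was recorded.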

[4] = system: Mus musculus; test: Toxicity in Swiss albino mouse assessed as mortality at 100 mg/kg; type: organism-based; parameters: dose 100 mg/kg; conditions: in vivo
[5] = system: Mus musculus; test: Analgesic activity in Swiss albino mouse assessed as analgesia at 100 mg/kg by hot plate method; type: functional; procedure, shortened: as §1
[6] = system: Mus musculus; test: Antinociceptive activity in Swiss albino mouse assessed as protection against acetic acid-induced writhing at 100 mg/kg, ip administered 30 mins before acetic acid challenge; type: functional; conditions: route intraperitoneal; procedure, shortened: as §2
[7] = system: Mus musculus; test: Analgesic activity in Swiss albino mouse assessed as analgesia at 10 mg/kg by hot plate method; type: functional
Procedure, shortened: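 Mice (n = 7) were dosed with the test compound in sunflower oil vehicle. Thirty minutes later each mouse was placed on a hot plate at 55 ± 1.0 °C. Latency to forepaw licking or jumping out of the glass beaker was recorded, with a 30 s cut-off. Values are mean ± SEM % analgesia.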

[8] = system: Mus musculus; test: Antinociceptive activity in Swiss albino mouse assessed as protection against acetic acid-induced writhing at 10 mg/kg, ip administered 30 mins before acetic acid challenge; type: functional; conditions: route intraperitoneal
Procedure, shortened: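 Mice (n = 7) were given the compound i.p. in sunflower oil vehicle, then 0.6% acetic acid i.p. (10 mL/kg) 30 min later. Abdominal contractions and stretches were counted for 10 min, starting 5 min after the acid. % protection = [(control mean − treated mean)/control mean] × 100. Values are mean ± SEM.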

Row | SMILES | Activity [1] [%] | Activity [2] [%] | Activity [3] | Activity [4] | Activity [5] [%] | Activity [6] [%] | Activity [7] [%] | Activity [8] [%]
1 | COc1ccc(C2CC(c3ccccc3)=NN2C(=O)CSc2nc3ccccc3[nH]2)cc1 (stereo not drawn) | -1.34 | 22.32 | Non-toxic | Non-toxic | 60.6 | 97.21 |  | 
2 | Cc1ccc(C2=NN(C(=O)CSc3nc4ccccc4[nH]3)C(c3ccccc3)C2)cc1C (stereo not drawn) | -0.58 | 19.07 | Non-toxic | Non-toxic | 82.5 | 97.67 |  | 
3 | O=C(CSc1nc2ccccc2[nH]1)N1N=C(c2ccccc2)CC1c1ccccc1 (stereo not drawn) | -1.5 | 12.56 | Non-toxic | Non-toxic | 61.9 | 85.13 |  | 
4 | Cc1ccc(C2=NN(C(=O)CSc3nc4cc(Cl)ccc4o3)C(c3ccccc3)C2)cc1C (stereo not drawn) | -0.97 | 21.39 | Non-toxic | Non-toxic | 72.6 | 98.14 |  | 
5 | O=C(CSc1nc2cc(Cl)ccc2o1)N1N=C(c2ccccc2)CC1c1ccccc1 (stereo not drawn) | -1.32 | 7.44 | Non-toxic | Non-toxic | 59.7 | 57.72 |  | 
6 | COc1ccc(C2CC(c3ccccc3)=NN2C(=O)CSc2nc3cc(Cl)ccc3o2)cc1 (stereo not drawn) | -2.95 | 5.58 | Non-toxic | Non-toxic | 47.7 | 43.32 |  | 
7 | CN1CC[C@]23c4c5ccc(O)c4O[C@H]2[C@@H](O)C=C[C@H]3[C@H]1C5 [MORPHINE] |  |  |  |  |  |  | 92.9 | 87.45
